Measured values published in ChEMBL document CHEMBL4024708, “Recent synthetic and medicinal perspectives of dihydropyrimidinones: A review” (Eur J Med Chem, 2017).
Converted amounts (≈) assume the structure as drawn. One block for each molecule: values may come before it.

Key:
[1] = system: Rattus norvegicus; assay: Anti-inflammatory activity in rat assessed as inhibition of carrageenan-induced hind paw edema at 10 mg/kg, po pretreated for 1 hr followed by carrageenan challenge measured after 3 hrs by plethysmometer relative to control; type: functional
Summary of the method: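 Albino rats; carrageenan-induced paw edema test after Winter et al., with diclofenac sodium as reference standard. Percentage reduction in inflammation recorded 3 h after carrageenan, relative to carrageenan-only animals.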

[2] = system: Mus musculus; assay: Anticonvulsant activity in ip dosed maximal electroshock induced seizure mouse model assessed as suppression of hind limb tonic extension measured at 0.5 hrs post dose; type: functional; conditions: read-out: MED
Summary of the method: (§1)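 Albino mice given the compound ip, suspended in 0.5% methyl cellulose–water, at 30, 100 and 300 mg/kg. Maximal electroshock by corneal electrodes: 50 mA, 60 Hz, 0.2 s. Abolition of hind limb tonic extension scored as protection. Value is the minimum dose active in half or more of the mice.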

[3] = system: Mus musculus; assay: Anticonvulsant activity in ip dosed maximal electroshock induced seizure mouse model assessed as suppression of hind limb tonic extension measured at 4 hrs post dose; type: functional; conditions: read-out: MED; summary of the method: as §1
[4] = Half-life in Beagle dog at 0.5 mg/kg, iv by LC-MS analysis; type: ADME, organism-based, Canis lupus familiaris; conditions: in vivo
[5] = system: Staphylococcus aureus; assay: Antibacterial activity against Staphylococcus aureus MTCC 3160 by spectrophotometric method; type: functional
Summary of the method: (§2)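 Serial broth dilution, 200 to 15.625 μg/mL, in nutrient broth, sonicated 10 min. Inoculum gave a starting density of 10^3–10^4 CFU/mL. Flasks were shaken at 200 rpm and 37 °C, and growth followed by the rise in absorbance at 600 nm. MIC is the lowest concentration inhibiting the organism. Controls: compound without inoculum, and inoculum without compound.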

[6] = system: Pseudomonas aeruginosa; assay: Antibacterial activity against Pseudomonas aeruginosa MTCC 2581 by spectrophotometric method; type: functional; conditions: read-out: MIC; summary of the method: as §2
[7] = system: Klebsiella pneumoniae; assay: Antibacterial activity against Klebsiella pneumoniae MTCC 7028 by spectrophotometric method; type: functional; summary of the method: as §2
[8] = system: Escherichia coli; assay: Antibacterial activity against Escherichia coli MTCC 443 by spectrophotometric method; type: functional; summary of the method: as §2
[9] = system: CCRF-CEM; assay: cells; conditions: Homo sapiens, 48 h
[10] = system: SR; assay: Growth inhibition of human SR cells after 48 hrs by SRB assay; type: functional

Compound: Cc1ccc(C2=C(CC(=O)O)C(c3ccc(Cl)cc3)NC(S)=N2)cc1 (configuration not stated)
inhibition in vivo at 10 mg/kg [1]: 22%

Compound: SC1=NC(n2nc(-c3ccccc3)nc2-c2ccccc2)=CC(c2ccc(Cl)cc2)N1 (configuration not stated)
minimal effective dose [2]: 30 mg/kg
minimal effective dose [3]: 300 mg/kg

Compound: COc1ccc(C2C=C(n3nc(-c4ccccc4)nc3-c3ccccc3)N=C(S)N2)c(OC)c1 (configuration not stated)
minimal effective dose [2]: 30 mg/kg
minimal effective dose [3]: 300 mg/kg

Compound: SC1=NC(n2nc(-c3ccccc3)nc2-c2ccccc2)=CC(c2ccc(-c3ccccc3)cc2)N1 (configuration not stated)
minimal effective dose [2]: 100 mg/kg
minimal effective dose [3]: 300 mg/kg

Compound: COc1ccc(C2C=C(n3cc(-c4ccccc4)nc3-c3ccccc3)N=C(S)N2)cc1 (configuration not stated)
minimal effective dose [2]: 100 mg/kg
minimal effective dose [3]: 300 mg/kg

half-life [4]: 7 to 8 h
Compound: COCC1=C(C(=O)NCCCN2CCC(c3ccc(F)cc3)CC2)[C@@H](c2ccc(F)c(F)c2)NC(=O)N1

MIC [5]: 250 µg/mL (≈ 1110 µM)
MIC [6]: 250 µg/mL (≈ 1110 µM)
Compound: CCCCC1NC(=O)NC(C)=C1C(=O)CC (configuration not stated)

MIC [7]: 31.2 to 62.5 µg/mL (≈ 114 to 227 µM)
Compound: CC(=O)C1=C(C)NC(=O)NC1c1ccc([N+](=O)[O-])cc1 (configuration not stated)

Compound: O=C(O)CC1=C(c2ccccc2)N=C(S)NC1c1ccc(Cl)cc1 (configuration not stated)
inhibition in vivo at 10 mg/kg [1]: 30%

MIC [7]: 31.2 to 62.5 µg/mL (≈ 118 to 236 µM)
MIC [6]: 250 µg/mL (≈ 944 µM)
Compound: CC(=O)C1=C(C)NC(=O)NC1c1ccc(Cl)cc1 (configuration not stated)

Compound: NC(=O)N1c2ccccc2C=Cc2ccccc21 [CARBAMAZEPINE]
minimal effective dose [3]: 100 mg/kg

MIC [5]: 62.5 to 125 µg/mL (≈ 240 to 480 µM)
MIC [7]: 31.2 to 62.5 µg/mL (≈ 120 to 240 µM)
MIC [6]: 250 µg/mL (≈ 960 µM)
Compound: COc1ccc(C2NC(=O)NC(C)=C2C(C)=O)cc1 (configuration not stated)

MIC [5]: 250 µg/mL (≈ 911 µM)
MIC [6]: 250 µg/mL (≈ 911 µM)
Compound: CCC(=O)C1=C(C)NC(=O)NC1c1cccc(OC)c1 (configuration not stated)

Compound: Cc1ccc(C2=C(CC(=O)O)C(c3cccs3)NC(S)=N2)cc1 (configuration not stated)
inhibition in vivo at 10 mg/kg [1]: 10%

Compound: O=C(O)CC1=C(c2ccccc2)N=C(S)NC1c1ccccc1 (configuration not stated)
inhibition in vivo at 10 mg/kg [1]: 17%

Compound: COc1ccc(C2NC(S)=NC(c3ccc(Cl)cc3)=C2CC(=O)O)cc1 (configuration not stated)
inhibition in vivo at 10 mg/kg [1]: 35%

MIC [7]: 31.2 to 62.5 µg/mL (≈ 112 to 224 µM)
MIC [8]: 15.6 to 31.2 µg/mL (≈ 56 to 112 µM)
MIC [6]: 62.5 µg/mL (≈ 224 µM)
Compound: CCC(=O)C1=C(C)NC(=O)NC1c1cccc(Cl)c1 (configuration not stated)

Compound: SC1=NC(n2nc(-c3ccccc3)nc2-c2ccccc2)=CC(c2ccccc2Cl)N1 (configuration not stated)
minimal effective dose [2]: 30 mg/kg
minimal effective dose [3]: 300 mg/kg

Compound: O=[N+]([O-])c1cccc(C2C=C(n3cc(-c4ccccc4)nc3-c3ccccc3)N=C(S)N2)c1 (configuration not stated)
minimal effective dose [2]: 30 mg/kg
minimal effective dose [3]: 300 mg/kg

GI50 [9]: 3.24 µM
Compound: O=c1/c(=C/c2ccc([N+](=O)[O-])o2)sc2n1C(c1ccc3c(c1)OCO3)C=C(c1cc(F)c(Cl)cc1Cl)N=2 (configuration not stated)
GI50 [10]: 3.34 µM

Compound: COc1ccc(C2NC(=S)NC(c3ccc(C)cc3)=C2CC(=O)O)cc1 (configuration not stated)
inhibition in vivo at 10 mg/kg [1]: 33%

Compound: SC1=NC(n2nc(-c3ccccc3)nc2-c2ccccc2)=CC(c2ccc(-c3ccco3)cc2)N1 (configuration not stated)
minimal effective dose [2]: 30 mg/kg
minimal effective dose [3]: 300 mg/kg
